RGS4 act – RGS4 potentiation or activation | B-score at 10 µM | AID 463111 | 310,000 tested, 0.92% active | HEK293 M3R/inducible RGS4, carbachol calcium flux Fluo4; active compounds read low;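 active = B-score of the integrated calcium signal more than 4 SD below the library mean, with starting fluorescence not abnormally high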;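 also: negative B-score means reduced calcium response which marks RGS4 activation or potentiation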
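Assay system: HEK293 FlpIn-TREx cells, stable M3R, doxycycline-inducible RGS4 / Probe or stimulus: carbachol, ECmax concentration / Times: overnight RGS4 induction, 30 min dye load 37 °C, 20 min compound RT / Signal: kinetic calcium fluorescence imaging with Fluo4-AM dye, 2 µM / Measure: Agonist-evoked peak-minus-minimum fluorescence over baseline, integrated ratio, B score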
MrgX1 PAM – human MrgX1 positive allosteric modulation, primary screen; Q96LB2; MrgX1-HEK293, Fluo-4 calcium flux, FDSS; active compounds read high; B-score at 10 µM; 310,000 tested, 0.63% active;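 active = plate-corrected calcium response at least 3 library SD above typical, normal starting fluorescence, not activating the receptor alone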;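 also: compound read alongside a low EC10 to EC30 dose of BAM8-22 agonist; peak minus trough fluorescence over baseline measured at the second addition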
Target sequence (Q96LB2 whole entry, looked up): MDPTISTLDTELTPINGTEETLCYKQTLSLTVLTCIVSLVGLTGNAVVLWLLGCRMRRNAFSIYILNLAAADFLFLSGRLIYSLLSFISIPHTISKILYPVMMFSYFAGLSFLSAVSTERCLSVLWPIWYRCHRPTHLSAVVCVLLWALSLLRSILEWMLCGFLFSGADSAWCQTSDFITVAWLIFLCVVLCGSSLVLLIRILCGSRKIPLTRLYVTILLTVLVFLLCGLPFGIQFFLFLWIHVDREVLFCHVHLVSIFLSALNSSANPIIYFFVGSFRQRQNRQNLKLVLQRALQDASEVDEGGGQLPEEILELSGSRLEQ
RGS4 inh – inhibitors of human RGS4. P49798. HEK293 M3R/RGS4 inducible, Fluo-4 calcium flux; active compounds read high; triggered by carbachol at its EC20. B-score at 10 µM. 310,000 tested, 0.45% active. AID 463165;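 active = B-score, a plate-corrected calcium signal, over three deviations above library mean, with baseline fluorescence within five deviations of library mean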;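 also: RGS4 expression induced by doxycycline in cells with stable M3 receptor; B-score is computed from the integrated fluorescence ratio over baseline after carbachol; higher B-score means a larger calcium signal and so more RGS4 inhibition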
Target sequence (P49798 whole entry, looked up): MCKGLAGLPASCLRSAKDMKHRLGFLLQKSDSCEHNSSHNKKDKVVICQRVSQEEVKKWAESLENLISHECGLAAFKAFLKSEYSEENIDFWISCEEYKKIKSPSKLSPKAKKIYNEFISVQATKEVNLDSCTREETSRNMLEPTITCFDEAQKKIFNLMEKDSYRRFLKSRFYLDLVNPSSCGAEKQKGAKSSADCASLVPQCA
MrgX1 ag – agonists of human MrgX1 receptor; Q96LB2; 310,000 tested, 0.44% active; MrgX1-HEK293 cells, Fluo-4 calcium fluorescence, agonist mode; active compounds read high; B-score at 10 µM; AID 588627;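 active = calcium response B-score plate-corrected fluorescence ratio at least 3 library SD, with starting fluorescence B-score inside 5 SD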
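Material: MrgX1-expressing HEK293 cells; input: 15,000 cells per well; doses: test compound given as first of three sequential additions; schedule: overnight plating before 1 h dye loading; technique: Fluo-4 NW calcium-flux fluorescence, kinetic read; evaluation: baseline-normalised fluorescence change ratio, B-scored; control set: plate-wise positive and negative controls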
MrgX1 antagonist – blocks BAM8-22 activation of human MrgX1 receptor; Q96LB2; MRGX1-HEK293 calcium flux, Fluo-4, BAM8-22 antagonism; active compounds read low; B-score at 10 µM; 310,000 tested, 1.3% active; AID 588676;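 active = calcium-response B-score plate-corrected more than 3 library SD below zero, starting fluorescence within 5 deviations, no agonist response on first addition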;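 also: peak minus trough fluorescence over baseline after final BAM8-22 challenge near maximal dose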
MrgX1 antag conf – confirmation of human MrgX1 receptor antagonists. shares compounds with MrgX1 antagonist. 2,300 tested, 19% active. MrgX1-HEK293, BAM8-22 calcium flux, Fluo-4; active compounds read low. AID 602420. remaining BAM8-22 calcium response % of control (active compounds read low), % at 10 µM;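 active = remaining agonist calcium response no higher than 100% minus 3 SD of agonist-only control wells, with starting fluorescence near control levels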;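 also: agonist BAM8-22 given at a near maximal EC90 to ECmax level; peak minus minimum fluorescence divided by baseline after agonist addition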
HEK293 Ca flux – counter-screen for MrgX1 antagonists: effect in parental HEK293 cells; shares compounds with MrgX1 antagonist; Fluo-4 calcium fluorescence, FDSS; fluorescence ratio F(max-min)/F0 at 10 µM; 4,000 tested, 2% active; AID 624111;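 active = duplicate-averaged calcium fluorescence ratio at least three times the standard deviation of buffer wells, a nonspecific response in parental cells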
HEK293 Ca counter – MrgX1 allosteric activator counter-screen hit in parental HEK293 cells. parental HEK293 calcium flux, Fluo-4 fluorescence ratio; active compounds read high. 4,000 tested, 0.4% active. fluorescence ratio F(max-min)/F0 at 10 µM. shares compounds with MrgX1 antagonist;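 active = calcium fluorescence ratio, averaged over duplicates, at least 3 SD of the buffer-well ratio, meaning a nonspecific response in receptor-free cells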;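 also: untransfected parental HEK293 lacking MrgX1 used as counterscreen for MrgX1 allosteric activators; fluorescence change taken during the second addition on a kinetic imager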
HEK293 Ca cntr2 – counter-screen for MrgX1 activators: effect in parental HEK293 cells. fluorescence ratio F(max-min)/F0 at 10 µM. 4,000 tested, 8.7% active. shares compounds with MrgX1 antagonist. Fluo-4 calcium fluorescence (FDSS); active compounds read high;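 active = calcium fluorescence ratio at least three times the spread of buffer wells, meaning a non-specific response in parental cells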
Numbers without * were called inactive; i = inactive; / = not tested or not shown; ! = repeats disagree. This is a sample that favours compounds with a hit; in the whole collection about 3.5% have one here.

SMILES	RGS4 act	MrgX1 PAM	RGS4 inh	MrgX1 ag	MrgX1 antagonist	MrgX1 antag conf	HEK293 Ca flux	HEK293 Ca counter	HEK293 Ca cntr2
CCCNC(=O)N1CCN(Cc2ccco2)CC1	i	i	i	i	i	/	/	/	/
FC(F)(F)c1nc(-c2ccncc2)ncc1-c1nnnn1-c1ccccc1	i	i	i	i	i	/	/	/	/
COc1cccc(N/C(N)=N/c2nc(CSc3ccccn3)cc(=O)[nH]2)c1	i	i	i	i	i	/	/	/	/
CCN(CC)S(=O)(=O)c1ccc(C(=O)Nc2cc3oc4ccccc4c3cc2OC)cc1	i	i	i	i	-6.76*	i	i	i	i
Nc1nc(F)nc2c1ncn2[C@@H]1O[C@H](CO)[C@@H](O)[C@@H]1O	i	i	i	i	i	/	/	/	/
N/C(=N\OC(=O)CSc1ccccc1)c1ccncc1	i	i	i	i	i	/	/	/	/
COc1ccc(/C=N\Nc2ncc(F)c(N3CCOCC3)n2)cc1OC	i	i	i	i	i	/	/	/	/
CCOc1nc(Nc2ccc(OC)c(Cl)c2)nc(OCC)n1	i	i	i	i	-4.8*	i	i	i	i
Cn1c(O)c(N=NC(=O)Cn2ccc(C(F)(F)F)n2)c2ccccc21	i	i	i	i	-6.29*	i	i	i	i
Cc1cc(=O)oc2cc(OCC(=O)N3CCN(C(=O)C4COc5ccccc5O4)CC3)c(Cl)cc12 (stereo not given)	i	i	i	i	i	/	/	/	/
COc1ccc(C2CC(c3ccccc3)=NN2C(=O)COC(=O)c2nc3nccc(C)n3n2)cc1 (stereo not given)	i	i	i	i	i	/	/	/	/
COc1ccc(N(CC(=O)O)S(=O)(=O)c2cccnc2)cc1	i	i	i	i	-6.8*	i	i	i	i
CCOC(=O)c1cnc2c(-c3ccccc3)cnn2c1C	i	i	i	i	-5.05*	i	i	i	i
Cc1[nH][nH]c(=O)c1C(c1ccc(-c2ccc(Cl)c(Cl)c2)o1)c1c(C)[nH][nH]c1=O	i	i	i	i	i	/	/	/	/
O=C(O)CCCC(=O)NNC(=O)c1cccc(Br)c1	i	i	i	i	i	/	/	/	/
O=C(CCCOc1ccc(Cl)cc1Cl)N1CCN(c2ccccn2)CC1	i	i	i	i	-5.17*	i	i	i	i
Cc1cc(C)cc(OCC(=O)Nc2ccncc2)c1	i	i	i	i	i	/	/	/	/
CCCCCc1ccc(OCCCC[n+]2ccc(C)cc2)c(CCCCC)c1	i	i	i	i	i	/	/	/	/
CC1(C(=O)NCCN2CCOCC2)C=CC2(CCCCC2)N1C(=O)c1ccccc1 (stereo not given)	i	i	i	i	-6.77*	82.9%*	i	i	i
CCSc1nc2cc(OC)c(OC)cc2c(=O)n1CC	i	i	i	i	-4.78*	i	i	i	i
O=C(CSc1nnc(CNC(=O)c2ccccc2)o1)NCc1ccccc1Cl	i	i	i	i	-6.59*	i	i	i	i
COc1ccc(C(=O)N(c2ccc(OC)cc2)S(=O)(=O)c2cccs2)cc1	i	i	i	i	-4.93*	i	i	i	i
